Measured values taken from ChEMBL document CHEMBL5104221, “ATP Mimetic Attack on the Nucleotide-Binding Domain to Overcome ABC Transporter Mediated Chemoresistance” (ACS Med Chem Lett, 2022).
Activity calls are given as the source filed them. The rule behind the calls is not given here.

Assays:
[1] = Cytotoxicity against paclitaxel-resistant human HCT116tax cells assessed as DNA damage by measuring fluorescence intensity incubated for 30 mins by Hoechst 33342 staining accumulation assay; assay type: functional, cell-based; conditions: 0.5 h
Outline: (§1)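 Hoechst 33342 retention measured in paclitaxel-resistant HCT116tax cells and in HCT116 cells transfected with MDR1- or BCRP-expressing plasmids. The dye was read by its blue fluorescence without washing. Tariquidar (1 μM) and sodium orthovanadate (500 μM) served as reference inhibitors. Accumulation is expressed relative to the vanadate-induced fluorescence difference, set as 100%.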

HCT-116 [2] = experiment: Cytotoxicity against human HCT-116 cells overexpressing human MDR1 assessed as DNA damage by measuring fluorescence intensity at 100 uM incubated for 30 mins by Hoechst 33342 staining accumulation assay; assay type: functional, cell-based; outline: as §1
HCT-116 [3] = experiment: Cytotoxicity against human HCT-116 cells overexpressing human MDR1 incubated for 48 hrs by MTT assay; assay type: functional, cell-based; conditions: HCT-116, 48 h
[4] = Cytotoxicity against paclitaxel-resistant human HCT116tax cells incubated for 48 hrs by MTT assay; assay type: functional, cell-based
[5] = Cytotoxicity against human HEK293 cells incubated for 48 hrs by MTT assay; assay type: toxicity, cell-based
HCT-116 [6] = experiment: Cytotoxicity against human HCT-116 cells assessed as reduction on cell viability at 100 uM incubated for 48 hrs in presence of paclitaxel by MTT assay; assay type: functional, cell-based
Outline: (§2)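 Wild-type HCT116 cells were exposed for 48 h in OptiMEM, with or without paclitaxel. Viability was read by MTT and normalised to wells containing 0.5% DMSO, taken as 100%.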

HCT-116 [7] = experiment: Cytotoxicity against human HCT-116 cells overexpressing human BCRP incubated for 48 hrs by MTT assay; assay type: functional, cell-based; conditions: HCT-116, 48 h
HCT116tax = experiment: Cytotoxicity against paclitaxel-resistant human HCT116tax cells assessed as reduction on cell viability at 100 to 200 uM incubated for 48 hrs in presence of paclitaxel by MTT assay; assay type: functional, cell-based; conditions: dose 100-200 µM
HCT-116 [8] = experiment: Cytotoxicity against in human HCT-116 cells overexpressing human BCRP assessed as DNA damage by measuring fluorescence intensity at 100 uM incubated for 30 mins by Hoechst 33342 staining accumulation assay; assay type: functional, cell-based; outline: as §1
HCT-116 [9] = experiment: Cytotoxicity against human HCT-116 cells incubated for 48 hrs by MTT assay; assay type: functional, cell-based; conditions: HCT-116, 48 h; outline: as §2

Compound | IC50 [1] [µM] | Activity (HCT-116 [2]) | EC50 (HCT-116 [3]) [µM] | EC50 [4] [µM] | EC50 at 48 h [5] [µM] | Activity (HCT-116 [6]) | EC50 (HCT-116 [7]) [µM] | Activity (HCT116tax) | Activity (HCT-116 [8]) | EC50 (HCT-116 [9]) [µM]
Nc1ncnc2c1ncn2COCCO | 7.3 | Active | > 100 | > 100 | > 100 | Active | > 100 | Active | Active | > 100
CC(C)[C@@H]1NC(=O)[C@@H]2CCCN2C1=O | 6.2 | Active | > 100 | > 100 | > 100 | Active | > 100 | Active | Active | > 100
NC(=O)c1ncn([C@@H]2O[C@H](CO)[C@@H](O)[C@H]2O)c1N [ACADESINE] | 5.3 | Active | > 100 | > 100 | > 100 | Active | > 100 | Active | Active | > 100
Nc1ncnc2c1ncn2[C@@H]1O[C@H](COP(=O)(O)O)[C@@H](O)[C@H]1O [ADENOSINE PHOSPHATE] | 3.2 | Active | > 100 | > 100 | > 100 | Active | > 100 | Active | Active | > 100
NC(=O)c1ncn([C@@H]2O[C@H](CO)[C@@H](O)[C@H]2O)n1 [RIBAVIRIN] | 5 | Active | > 100 | > 100 | > 100 | Active | > 100 | Active | Active | > 100
ORTHOVANADATE |  | Active |  |  |  |  |  |  | Active | 
